# This sample holds only a part of the variants without activity.
# B1: tRNA (parent)
# chain: GUUCCGUUGGCGUAAUGGUAACGCGUCUCCCUCCUAAGGAGAAGACUGCGGGUUCGAGUCCCGUACGGAACG
# Variants of: B1
# Experiment: yeast fitness relative to wild type (ratio to wild type); higher = fitter; tRNA-Arg(CCU), competitive growth, 37 C, YPD
# Procedure, shortened: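 Variants of the tRNA-Arg(CCU) gene were chemically synthesised with a 3% per-site mutation rate across 69 sites and placed at the native genomic locus in Saccharomyces cerevisiae. Six parallel replicates of the pooled strains were competed in YPD at 37°C for 24 hours, and gene amplicons from the start and end populations were read by 100-nucleotide paired-end sequencing. Darwinian fitness relative to wild type was derived from changes in genotype frequencies. Genotypes required ≥ 100 starting reads, and estimates < 0.5 were set to 0.5.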
row,Variant,yeast fitness
1,C29U C34U G39A G58A C60U,≤ 0.5
2,C30A C31U A45C C55G C60A,≤ 0.5
3,C30G A37U U47C C60A,0.68
4,C29U G48C,0.859
5,C29U G48A,0.986
6,C29U G38C A43U U53G G63C,≤ 0.5
7,C30G C31U U59A,0.563
8,C30A G48A,1.06
9,C30G G50A,0.72
10,C30G G50C,0.781
11,C30A A70G,0.983
12,C30A A70U,1.02
13,C29U C34A A42U U47C,0.64
14,C30A A36C G52A,≤ 0.5
15,C30A A40U G41C C61G G63C,≤ 0.5
16,C29U G41C C62U,0.552
17,C30A G41A A42C G50C A70G,≤ 0.5
18,C30A A37G C55U A57G U64A,≤ 0.5
19,C30A C55U A70C,0.545
20,C30G C60U C62G C66A,0.695
21,C30A C34G C60A U64A,0.541
22,C29U G38C A69U,0.581
23,C30A A45U C49A G63U A70U,0.523
24,C30G G51C,≤ 0.5

row,Variant,yeast fitness
1,C30G G51A,0.566
2,C30G G41C A70U,≤ 0.5
3,C30A G41C A45G G67C,≤ 0.5
4,C30A C61A A65G C66G A70G,≤ 0.5
5,C30A G38A G44A,≤ 0.5
6,C29U C34G G38C U54A A57C,≤ 0.5
7,C30G C33G C49G C61G,0.538
8,C29U G51C C55U,≤ 0.5
9,C30A G44C U59A A69U,0.65
10,C30G C49A G56A C60G G68C,0.541
11,C30A C34U G58C,≤ 0.5
12,C30G C49A,≤ 0.5
13,C30G C49U,0.643
14,C30G A69U,0.669
15,C30A C46U G52C,0.568
16,C30G C31G A65U C66G,≤ 0.5
17,C30G A43G C49G,0.544
18,C30G C34A C49G G50A U59C,≤ 0.5
19,C30G C31G U32A C33U,0.554
20,C30A A37C A43U,0.608
21,C30G A36U C49G U53C G58C G67A A70U,≤ 0.5
22,C29U U32A C33U G67U A70G,≤ 0.5
23,C30G G48C G52A G67U,≤ 0.5
24,C30G G41A A45C,≤ 0.5

row,Variant,yeast fitness
1,C29U C34G C55U C61G,0.508
2,C30A U53A,0.618
3,C30A A40G A42U C62A,≤ 0.5
4,C30A A43U G58C U64G,≤ 0.5
5,C29U U54C,0.83
6,C29U G44C G68A,0.57
7,C30G A40C C55A G58C A65U A70U,0.769
8,C30A C31U C66U A69U,≤ 0.5
9,C29U U59G C66U,0.732
10,C30G A37C A42G A57U,1.01
11,C30A A43U,0.936
12,C30A A43G,0.958
13,C30G C49A G68A,≤ 0.5
14,C30G C34U C49G C55U,≤ 0.5
15,C30A A37G,0.86
16,C30G A37G C61U,≤ 0.5
17,C30G C33A G56C A65G,≤ 0.5
18,C30G C46U,0.648
19,C30G C46A,0.587
20,C29U C61G A65U,≤ 0.5
21,C30A C46A G56A A69U,≤ 0.5
22,C29U U35C A37C A65G C66A,≤ 0.5
23,C30G G38C G56A,0.959
24,C29U G67A A70U,0.52

row,Variant,yeast fitness
1,C30G G38C G56A A65G,0.624
2,C30A A57G,0.74
3,C30A C46G G56A,0.74
4,C30G A42U G58C,≤ 0.5
5,C30G A42C G56A,≤ 0.5
6,C30G A40C,0.595
7,C30G A40G,0.605
8,C30G C34G A57U,≤ 0.5
9,C30G C33U G58C U64A C66U,≤ 0.5
10,C29U C34U A57C G63A A70G,≤ 0.5
11,C30G A42U C61A,0.639
12,C30A A57U C61A A69G,≤ 0.5
13,C30A A40U,0.819
14,C30A A40G,0.979
15,C30G A65C,0.68
16,C30G A65U,0.589
17,C29U C49U U59A,≤ 0.5
18,C30A U59C,0.863
19,C30A G58C,1
20,C30A C49U A69U,0.682
21,C30A G39C,0.656
22,C30A A42C A70C,0.819
23,C30A C31G C49A C60U G67A,0.526
24,C30A G50C A69U,≤ 0.5

row,Variant,yeast fitness
1,C30A C31U C33U A37C,≤ 0.5
2,C30G A37C G38A A40U A45G,≤ 0.5
3,C30G C33U G56C,≤ 0.5
4,C30G A37C G68A,≤ 0.5
5,C29U G48C G52A A69U,≤ 0.5
6,C30A U54C,0.811
7,C30G A37G C55G,0.537
8,C30G A37G A40C C55A G58C A65U A70U,0.542
9,C29U G56A,0.765
10,C29U G56C,0.595
11,C30A C31G G38C A57C,≤ 0.5
12,C30A A40U G51C C61U,0.646
13,C30A G38A A42U,≤ 0.5
14,C30A C31A,0.611
15,C30A C31G,1
16,C29U G44A A57G,0.623
17,C29U C49G,0.739
18,C29U C49G G58C,≤ 0.5
19,C30A C60U,0.727
20,C30A C60G,0.635
21,C30A C61U C62A A70G,≤ 0.5
22,C30A C55G A57C C62G G68C,0.513
23,C30A C31U A45C C49U C55G,≤ 0.5
24,C30A A36U G68A,0.543

row,Variant,yeast fitness
1,C29U U35C A65U,≤ 0.5
2,C30A U35A,0.569
3,C30G A40G G52C A57C C60U A70C,≤ 0.5
4,C30A U32A A57C,≤ 0.5
5,C30A C31U A42C,0.943
6,C30A C61G,0.651
7,C30A C61A,0.721
8,C29U C46G U54C G56C,≤ 0.5
9,C30G A37U G38A A57C A65C,≤ 0.5
10,C30A C31U A45C C55G,0.522
11,C30A G68C,0.823
12,C30A G68A,0.862
13,C30A U32A U35G G67A,≤ 0.5
14,C29U G41A,0.731
15,C30G C49U U64A,0.702
16,C29U G50C,0.664
17,C30G G41A C66U,≤ 0.5
18,C30A G52C A69C,≤ 0.5
19,C29U G56A C66U,0.619
20,C30A A40G A65G,0.967
21,C29U G63A A69U,0.641
22,C30A G50A G56A,0.742
23,C30A C31G U32A C60U,≤ 0.5
24,C30G A37G,0.513

row,Variant,yeast fitness
1,C30G A37C,0.673
2,C30G A37U,0.615
3,C29U G50C U59A,0.605
4,C30G C31G C33G A37C G67C,≤ 0.5
5,C30G A40G A45G G52C A57C C60U A70C,≤ 0.5
6,C30A A43U C55G G63C G67C,≤ 0.5
7,C30A A45U,0.997
8,C30A A45G,0.896
9,C29U U32C C46A,0.521
10,C30G A45U C60G C62U C66G,≤ 0.5
11,C30G C33G C60G A70G,0.544
12,C30G C33G C60G A70U,≤ 0.5
13,C30G C33G,≤ 0.5
14,C30G C33A,0.563
15,C30G A43G,0.589
16,C30A A57U C61U A69G,≤ 0.5
17,C29U U35G C62U,≤ 0.5
18,C30A C34A A43C C62U,≤ 0.5
19,C30A G41C A69C,0.598
20,C30G A43U G48C C55A G63A,≤ 0.5
21,C29U G39A C46A,1.13
22,C29U G50C U53C A57U C61G,≤ 0.5
23,C30A G68A A69C,0.629

# — the RNAGym collection of RNA variant scans (doi:10.1126/science.aae0568)
